An excerpt weighted towards active compounds, which were near 2.6% of everything screened.
EP2 antag – human EP2 receptor antagonists, primary screen, TR-FRET cAMP, C6 glioma cells; C6 glioma cells expressing human EP2; cells stimulated with saturating PGE2; inhibition, % at 25 µM; hit rate 0.52% among 260,000;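 active means percent inhibition above 40 after rounding to a whole number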;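 further: rat C6 glioma host cells with rolipram phosphodiesterase inhibitor present; the protocol text gives 20 µM as final concentration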
Target sequence (P43116 whole entry, looked up): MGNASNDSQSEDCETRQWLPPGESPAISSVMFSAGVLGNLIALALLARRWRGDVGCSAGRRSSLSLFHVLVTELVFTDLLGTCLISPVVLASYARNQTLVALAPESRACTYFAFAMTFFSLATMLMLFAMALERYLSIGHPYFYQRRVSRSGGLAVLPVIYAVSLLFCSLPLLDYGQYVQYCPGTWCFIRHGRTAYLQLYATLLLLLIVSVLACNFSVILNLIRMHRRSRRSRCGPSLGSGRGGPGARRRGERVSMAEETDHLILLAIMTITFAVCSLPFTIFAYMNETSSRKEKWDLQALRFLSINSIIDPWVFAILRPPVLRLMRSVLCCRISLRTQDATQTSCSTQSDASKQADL
MC4R antag cAMP – MC4R antagonists of cAMP signaling, primary screen, cell-based, TR-FRET, antagonist arm of biased-ligand search; Melanocortin receptor 4 (Homo sapiens), P32245; MC4R-expressing cells, MTII-stimulated cAMP, LANCE TR-FRET; inhibition, % at 6.5 µM; hit rate 0.48% among 360,000; AID 540295, 2011;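 active means inhibition above its plate's cutoff, the mean of tested wells on that plate plus 3 SD, cut at about 29% in these data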
Target sequence (P32245 whole entry, looked up): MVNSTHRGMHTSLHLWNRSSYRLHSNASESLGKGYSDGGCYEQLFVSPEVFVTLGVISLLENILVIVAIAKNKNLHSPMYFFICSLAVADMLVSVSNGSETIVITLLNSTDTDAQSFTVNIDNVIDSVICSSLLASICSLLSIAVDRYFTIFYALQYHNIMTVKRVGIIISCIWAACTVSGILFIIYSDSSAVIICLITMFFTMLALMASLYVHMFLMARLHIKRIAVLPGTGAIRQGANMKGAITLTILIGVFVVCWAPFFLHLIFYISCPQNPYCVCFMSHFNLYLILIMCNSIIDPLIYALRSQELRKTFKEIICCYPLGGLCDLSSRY
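Material: U2OS-MC4R stable cell line | Reagent: Melanotan II challenge after compound preincubation | Doses: One concentration, 6.5 µM nominal | Incubation: 30-min compound preincubation, 1-h Melanotan II challenge, 1-h detection, room temperature | Signal: TR-FRET cAMP assay | Replicates: One well per compound, no replicates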
T cell HTS – modulators of CD8 T cell-vesicle binding, primary screen, mouse 2C CD8+ T cells, flow cytometry | 2C CD8+ T cell-vesicle binding; active compounds read low | response (vesicle binding), % at 7 µM | hit rate 0.068% among 330,000;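 active means response, share of CD8 T cells binding vesicles, and their 90th percentile fluorescence all below set limits, cut at about 80% in these data, passing the limit was not always enough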;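 further: values below 100% mean blocked vesicle binding to the CD8+ T cells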
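Assay system – 2C mouse CD8+ T cells · Also added – QL9-loaded Drosophila micro-vesicles · Timing – Cell–vesicle co-incubation 1.5 h at 37 °C, staining 20 min on ice · Signal – flow cytometry of vesicle-bound cells · Measure – percent CD8+ FL2 mean versus row control · Controls – Peptide-free naked vesicles (low) and QL9 vesicles with 0.7% DMSO vehicle (high)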
MC4R barr agon – MC4R agonists recruiting beta-arrestin, primary screen, cell-based, luminescence, agonist arm of biased-ligand search. Melanocortin receptor 4 (Homo sapiens), P32245. U2OS MC4R beta-arrestin complementation; percent of melanotan II response, DMSO zero. activation, % at 8.9 µM. hit rate 0.98% among 360,000. AID 540308, 2011;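 active means activation above a per-plate cutoff, the mean activation of sample wells on that plate plus 3 SD, cut at about 8% in these data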
Granule exo inh – LAMP-1 surface exposure blockers, TALL-104 cells – cell-based, flow cytometry, MLPCN library, primary screen. TALL-104 LAMP-1 surface exposure; cells stimulated with thapsigargin and PMA. inhibition, % at 10 µM. hit rate 0.66% among 360,000. AID 651702, 2012;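 active means inhibition above about 55%, limit read from the data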
EP2 mod – EP2 receptor modulators, cAMP readout, primary screen, cell-based, HTRF cAMP, PGE2 stimulation. Prostaglandin E2 receptor EP2 subtype (Homo sapiens), P43116. EP2-expressing cells, cAMP HTRF FRET, PGE2 co-stimulation. induction, % at 25 µM. hit rate 0.83% among 260,000. AID 940, 2007;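 active means compounds whose cAMP rise, as percent of the full-agonist control response, exceeds 60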;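 further: rat C6 glioma line stably carrying human EP2 under a CMV promoter; the protocol text gives 20 µM as final concentration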
EP2 cAMP induct – cAMP induction in EP2, EP4, beta2-AR and parental cells, confirmation, counter-screen for EP2 modulator project, cell-based, five parallel assays, C6 glioma, HEK293 | shares compounds with EP2 mod | cAMP HTRF induction; plus low (about EC15) PGE2 agonist | AID 1080, 2008 | calls only at 20 µM (by protocol) | hit rate 47% among 1,300;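 active means cAMP induction above 50% in the main assay while under 30% in all four parallel counter assays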;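 further: rat C6 glioma cells stably expressing human EP2 receptor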
Each line names hits and unclear results; the compound was inactive in the other large screens (follow-up assays come after a bar, where shown); ! = not active in a repeat.

COC(=O)c1c(NC(=O)C2COc3ccccc3O2)sc2c1CCN(Cc1ccccc1)C2 (configuration not stated)	none
CC1(C)C2CC[C@]3(C)C(CC=C4[C@@H]5C[C@@](C)(CO)[C@@H](O)C[C@]5(C(=O)O)CC[C@]43C)[C@@]2(C)CC[C@@H]1O (some centres not stated)	none (no result: EP2 mod)
CC(NC(=O)COC(=O)Cn1cnc2ccccc2c1=O)C1CC2CCC1C2 (configuration not stated)	none
O=C(Nc1cc(C(F)(F)F)ccc1-n1cncn1)c1ccc(Cl)cc1	none
Cn1c(=O)c2c(nc(CN3CCN(c4ccccc4)CC3)n2Cc2ccccc2Cl)n(C)c1=O	none (no result: T cell HTS) | EP2 cAMP induct inactive
O=C(Nc1nnc(Cc2ccccc2)s1)C1CCN(C(=O)c2ccco2)CC1	none (no result: EP2 antag, EP2 mod)
CCCCOC(=O)n1c(=S)oc2cc(Cl)ccc21	EP2 mod 71.3 | EP2 cAMP induct inactive
CCOC(=O)c1c(NC(=O)CN2CCCCC2)sc2c1CCN(C(=O)OCC)C2	EP2 mod 70.5 (no result: EP2 antag) | EP2 cAMP induct active
CCOC(=O)Cc1csc(NC(NC(=O)CC)(C(F)(F)F)C(F)(F)F)n1	EP2 mod 65 | EP2 cAMP induct inactive
OC(COC(c1ccc(Cl)cc1)c1ccc(Cl)cc1)CN1CCCC1 (configuration not stated)	none
COC(=O)c1c(C)[nH]c(C(=O)CC#N)c1C	none
Cc1cc2c(cc1S(=O)(=O)NCc1ccccc1Cl)OCCN2C	none (no result: EP2 antag, EP2 mod)
Cc1cc(C)c(S(=O)(=O)c2ccccc2)c(OC(=O)c2c(Cl)cc(Cl)cc2Cl)n1	EP2 mod 76 | EP2 cAMP induct active
O=C(Cc1cccs1)Nc1nc(-c2ccc(F)c(F)c2)cs1	none (no result: EP2 antag, EP2 mod)
CCSc1nc2ccccc2n1Cc1ccccc1F	EP2 mod 72 | EP2 cAMP induct active
C=CCSc1nc2ccccc2n1S(=O)(=O)c1ccc(C)cc1	EP2 mod 67 | EP2 cAMP induct active
Nc1[nH]n2c(=O)c3c(nc2c1N=Nc1ccccc1)CCCC3	EP2 mod 90.3 | EP2 cAMP induct active
CCCCCCCN1CCC(=O)N([C@H](CO)Cc2ccccc2)CC1	none (no result: EP2 antag, EP2 mod)
CC(=O)N1Cc2ccccc2C(C)CC12CCCCC2 (configuration not stated)	EP2 mod 66 | EP2 cAMP induct active
CCc1ccc2[nH]c(=O)c(C(c3nnnn3CC3CCCO3)N3CCCc4ccccc43)cc2c1 (configuration not stated)	EP2 mod 77! | EP2 cAMP induct active
CCCCC(CC)CN1CN(CC(CC)CCCC)CC(C)(N)C1 (configuration not stated)	none (no result: T cell HTS) | EP2 cAMP induct inactive
CCOC(=O)c1c(CC(C)C)csc1N	EP2 mod 71.9 | EP2 cAMP induct inactive
COc1ccc(Nc2ccnc3ccccc23)cc1	none
COc1cccc2[nH]c3c(N4CC(C)CC(C)C4)ncnc3c12 (configuration not stated)	EP2 mod 90.0 (no result: EP2 antag, MC4R antag cAMP, T cell HTS, MC4R barr agon, Granule exo inh) | EP2 cAMP induct active
CSc1nc(-c2ccc(Cl)cc2)nn1S(=O)(=O)c1ccccc1	EP2 mod 85 | EP2 cAMP induct active
CCOC(=O)C1=C(CC)Nc2ccccc2N=C1NC(=O)CCNC(C)=O	none
CCOC(=O)C1CCCN(C(=O)c2cc3cc(F)ccc3[nH]2)C1 (configuration not stated)	none (no result: EP2 antag, EP2 mod)
C#CCN1C(C)=C(C(=O)OC)C(c2cccc([N+](=O)[O-])c2)C(C(=O)OCC)=C1C (configuration not stated)	none | EP2 cAMP induct inactive
NC(CC(=O)O)c1cccc(OCc2ccccc2)c1 (configuration not stated)	none
CC12CC3(C)CC(C)(C1)CC(C(=O)NCc1cccnc1)(C2)C3	none (no result: EP2 antag, EP2 mod)
CCOc1ccc(/C=C/C(=O)N2CCOCC2)cc1OC	none (no result: EP2 antag, EP2 mod)
COc1cccc2[nH]c3c(N4CCCC(C)C4)ncnc3c12 (configuration not stated)	EP2 mod 93.8 (no result: T cell HTS) | EP2 cAMP induct active
Oc1ccc([S+]2CCCCC2)cc1	none (no result: MC4R antag cAMP, T cell HTS, MC4R barr agon, Granule exo inh)
CCCCCn1c(CN2CCN(c3cc(Cl)ccc3C)CC2)nc2c1c(=O)[nH]c(=O)n2C	EP2 mod 78 | EP2 cAMP induct inactive
O=C(CNc1cccc(S(=O)(=O)N2CCCCCC2)c1)Nc1cccc([N+](=O)[O-])c1	none (no result: EP2 antag, EP2 mod)
Cc1nc(N2CCC(C)CC2)c2c(C)c(C(=O)Nc3ccc(C)c(F)c3)sc2n1	none
O=C1N[C@@H](Cc2ccccc2)COC(=O)[C@@H](Cc2ccc(F)cc2)CC/C=C/C[C@H]1CC(=O)N(CCO)Cc1ccccc1	none (no result: EP2 antag, EP2 mod)
C/C(=N\O)C(=O)OC1CC(C)CCC1C(C)C (configuration not stated)	none | EP2 cAMP induct active
CC(=O)c1ccc(OCCn2cnc3ccccc32)cc1	none
Cn1ccnc1CC(C)(O)c1ccccc1 (configuration not stated)	none (no result: EP2 antag, T cell HTS, EP2 mod)
Cc1ccnc2nc(C(=O)OCC(=O)c3ccccc3)nn12	none (no result: EP2 antag, EP2 mod)
Cc1cccc(Oc2sc(C(=O)c3ccccc3)c(N)c2C#N)c1	EP2 mod 72 | EP2 cAMP induct inactive
COc1ccc(-c2noc(CCC(=O)Nc3cccc(C)c3)n2)cc1	none
CCOC(=O)c1sc(NC(=O)CCN2CC(C)OC(C)C2)c(C(=O)OCC)c1C (configuration not stated)	none (no result: EP2 antag, MC4R antag cAMP, MC4R barr agon, Granule exo inh) | EP2 cAMP induct inactive
Cc1nn2c(N3CCCC3)cc(C(C)C)nc2c1-c1ccccc1	EP2 mod 75 | EP2 cAMP induct active
Fc1ccc(-c2cc(-c3ccccc3)nc(-n3cccn3)n2)cc1	none | EP2 cAMP induct active
O=C(CNC(=O)c1ccc(Br)cc1)OC1CCOC1=O (configuration not stated)	none (no result: EP2 antag, T cell HTS, EP2 mod)
O=C(NCCCN1CCN(Cc2ccccc2Cl)CC1)Nc1ccccc1	none
Cc1cccc(N2CCN(CC(=O)NCc3ccc(Cl)cc3)CC2)c1C	none (no result: EP2 antag, EP2 mod)
Cc1ccc2oc(=O)n(Cc3ccccc3OC(C)C)c2c1	EP2 mod 67.0 | EP2 cAMP induct active

Screens deposited in PubChem BioAssay by several laboratories.
